Assays:
Format in all cases: functional
Digitaria sanguinalis [1] = test: Herbicidal activity against Digitaria sanguinalis (hairy crabgrass) assessed as inhibition of fresh weed plant weight at 93.75 g/ha using post-emergence treatment protocol
How it was run: (§1)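 Test compounds made up as emulsions by dissolving in 100 µL N,N-dimethylformamide, then adding a little Tween 20 and water. For post-emergence, weed seedlings at one leaf and one stem were sprayed at the same rates as the pre-emergence test. Fresh weight was recorded 15 days after treatment and expressed as percent inhibition versus controls. All treatments were run in triplicate.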

[2] = system: Brassica rapa subsp. oleifera; test: Herbicidal activity against Brassica rapa subsp. oleifera assessed as inhibition of fresh weed plant weight at 375 g/ha using pre-emergence treatment protocol
Amaranthus retroflexus [3] = test: Herbicidal activity against Amaranthus retroflexus assessed as inhibition of fresh weed plant weight at 750 g/ha using pre-emergence treatment protocol; how it was run: as §1
[4] = system: Brassica rapa subsp. oleifera; test: Herbicidal activity against Brassica rapa subsp. oleifera assessed as inhibition of fresh weed plant weight at 22.5 g/ha using pre-emergence treatment protocol
[5] = system: Brassica rapa subsp. oleifera; test: Herbicidal activity against Brassica rapa subsp. oleifera assessed as inhibition of fresh weed plant weight at 187.5 g/ha using post-emergence treatment protocol; how it was run: as §1
Amaranthus retroflexus [6] = test: Herbicidal activity against Amaranthus retroflexus assessed as inhibition of fresh weed plant weight at 1500 g/ha using pre-emergence treatment protocol
Digitaria sanguinalis [7] = test: Herbicidal activity against Digitaria sanguinalis (hairy crabgrass) assessed as inhibition of fresh weed plant weight at 187.5 g/ha using post-emergence treatment protocol; how it was run: as §1
Digitaria sanguinalis [8] = test: Herbicidal activity against Digitaria sanguinalis (hairy crabgrass) assessed as inhibition of fresh weed plant weight at 45 g/ha using pre-emergence treatment protocol
Amaranthus retroflexus [9] = test: Herbicidal activity against Amaranthus retroflexus assessed as inhibition of fresh weed plant weight at 45 g/ha using pre-emergence treatment protocol
Amaranthus retroflexus [10] = test: Herbicidal activity against Amaranthus retroflexus assessed as inhibition of fresh weed plant weight at 93.75 g/ha using pre-emergence treatment protocol
Echinochloa crus-galli [11] = test: Herbicidal activity against Echinochloa crus-galli (barnyard grass) assessed as inhibition of fresh weed plant weight at 93.75 g/ha using post-emergence treatment protocol; how it was run: as §1
Digitaria sanguinalis [12] = test: Herbicidal activity against Digitaria sanguinalis (hairy crabgrass) assessed as inhibition of fresh weed plant weight at 375 g/ha using post-emergence treatment protocol; how it was run: as §1
Digitaria sanguinalis [13] = test: Herbicidal activity against Digitaria sanguinalis (hairy crabgrass) assessed as inhibition of fresh weed plant weight at 187.5 g/ha using pre-emergence treatment protocol
Amaranthus retroflexus [14] = test: Herbicidal activity against Amaranthus retroflexus assessed as inhibition of fresh weed plant weight at 375 g/ha using pre-emergence treatment protocol
[15] = system: Brassica rapa subsp. oleifera; test: Herbicidal activity against Brassica rapa subsp. oleifera assessed as inhibition of fresh weed plant weight at 93.75 g/ha using post-emergence treatment protocol; how it was run: as §1
Echinochloa crus-galli [16] = test: Herbicidal activity against Echinochloa crus-galli (barnyard grass) assessed as inhibition of fresh weed plant weight at 1500 g/ha using post-emergence treatment protocol; how it was run: as §1
Echinochloa crus-galli [17] = test: Herbicidal activity against Echinochloa crus-galli (barnyard grass) assessed as inhibition of fresh weed plant weight at 375 g/ha using pre-emergence treatment protocol; how it was run: as §1
Digitaria sanguinalis [18] = test: Herbicidal activity against Digitaria sanguinalis (hairy crabgrass) assessed as inhibition of fresh weed plant weight at 1500 g/ha using pre-emergence treatment protocol
[19] = system: Brassica rapa subsp. oleifera; test: Herbicidal activity against Brassica rapa subsp. oleifera assessed as inhibition of fresh weed plant weight at 750 g/ha using pre-emergence treatment protocol
Digitaria sanguinalis [20] = test: Herbicidal activity against Digitaria sanguinalis (hairy crabgrass) assessed as inhibition of fresh weed plant weight at 375 g/ha using pre-emergence treatment protocol
Amaranthus retroflexus [21] = test: Herbicidal activity against Amaranthus retroflexus assessed as inhibition of fresh weed plant weight at 750 g/ha using post-emergence treatment protocol; how it was run: as §1
Echinochloa crus-galli [22] = test: Herbicidal activity against Echinochloa crus-galli (barnyard grass) assessed as inhibition of fresh weed plant weight at 1500 g/ha using pre-emergence treatment protocol
Amaranthus retroflexus [23] = test: Herbicidal activity against Amaranthus retroflexus assessed as inhibition of fresh weed plant weight at 187.5 g/ha using post-emergence treatment protocol; how it was run: as §1
Digitaria sanguinalis [24] = test: Herbicidal activity against Digitaria sanguinalis (hairy crabgrass) assessed as inhibition of fresh weed plant weight at 93.75 g/ha using pre-emergence treatment protocol
[25] = system: Brassica rapa subsp. oleifera; test: Herbicidal activity against Brassica rapa subsp. oleifera assessed as inhibition of fresh weed plant weight at 93.75 g/ha using pre-emergence treatment protocol
[26] = system: Brassica rapa subsp. oleifera; test: Herbicidal activity against Brassica rapa subsp. oleifera assessed as inhibition of fresh weed plant weight at 1500 g/ha using pre-emergence treatment protocol
Echinochloa crus-galli [27] = test: Herbicidal activity against Echinochloa crus-galli (barnyard grass) assessed as inhibition of fresh weed plant weight at 750 g/ha using post-emergence treatment protocol; how it was run: as §1
[28] = system: Brassica rapa subsp. oleifera; test: Herbicidal activity against Brassica rapa subsp. oleifera assessed as inhibition of fresh weed plant weight at 1500 g/ha using post-emergence treatment protocol; how it was run: as §1
Echinochloa crus-galli [29] = test: Herbicidal activity against Echinochloa crus-galli (barnyard grass) assessed as inhibition of fresh weed plant weight at 93.75 g/ha using pre-emergence treatment protocol
Digitaria sanguinalis [30] = test: Herbicidal activity against Digitaria sanguinalis (hairy crabgrass) assessed as inhibition of fresh weed plant weight at 750 g/ha using post-emergence treatment protocol; how it was run: as §1
[31] = system: Brassica rapa subsp. oleifera; test: Herbicidal activity against Brassica rapa subsp. oleifera assessed as inhibition of fresh weed plant weight at 750 g/ha using post-emergence treatment protocol; how it was run: as §1
Amaranthus retroflexus [32] = test: Herbicidal activity against Amaranthus retroflexus assessed as inhibition of fresh weed plant weight at 187.5 g/ha using pre-emergence treatment protocol
Amaranthus retroflexus [33] = test: Herbicidal activity against Amaranthus retroflexus assessed as inhibition of fresh weed plant weight at 375 g/ha using post-emergence treatment protocol; how it was run: as §1
Digitaria sanguinalis [34] = test: Herbicidal activity against Digitaria sanguinalis (hairy crabgrass) assessed as inhibition of fresh weed plant weight at 22.5 g/ha using pre-emergence treatment protocol
[35] = system: Brassica rapa subsp. oleifera; test: Herbicidal activity against Brassica rapa subsp. oleifera assessed as inhibition of fresh weed plant weight at 45 g/ha using pre-emergence treatment protocol
Echinochloa crus-galli [36] = test: Herbicidal activity against Echinochloa crus-galli (barnyard grass) assessed as inhibition of fresh weed plant weight at 375 g/ha using post-emergence treatment protocol; how it was run: as §1
Amaranthus retroflexus [37] = test: Herbicidal activity against Amaranthus retroflexus assessed as inhibition of fresh weed plant weight at 22.5 g/ha using pre-emergence treatment protocol
Echinochloa crus-galli [38] = test: Herbicidal activity against Echinochloa crus-galli (barnyard grass) assessed as inhibition of fresh weed plant weight at 187.5 g/ha using pre-emergence treatment protocol; how it was run: as §1
Digitaria sanguinalis [39] = test: Herbicidal activity against Digitaria sanguinalis (hairy crabgrass) assessed as inhibition of fresh weed plant weight at 750 g/ha using pre-emergence treatment protocol
[40] = system: Brassica rapa subsp. oleifera; test: Herbicidal activity against Brassica rapa subsp. oleifera assessed as inhibition of fresh weed plant weight at 187.5 g/ha using pre-emergence treatment protocol
Amaranthus retroflexus [41] = test: Herbicidal activity against Amaranthus retroflexus assessed as inhibition of fresh weed plant weight at 1500 g/ha using post-emergence treatment protocol; how it was run: as §1
Amaranthus retroflexus [42] = test: Herbicidal activity against Amaranthus retroflexus assessed as inhibition of fresh weed plant weight at 93.75 g/ha using post-emergence treatment protocol; how it was run: as §1
Echinochloa crus-galli [43] = test: Herbicidal activity against Echinochloa crus-galli (barnyard grass) assessed as inhibition of fresh weed plant weight at 187.5 g/ha using post-emergence treatment protocol; how it was run: as §1
[44] = system: Brassica rapa subsp. oleifera; test: Herbicidal activity against Brassica rapa subsp. oleifera assessed as inhibition of fresh weed plant weight at 375 g/ha using post-emergence treatment protocol; how it was run: as §1
Echinochloa crus-galli [45] = test: Herbicidal activity against Echinochloa crus-galli (barnyard grass) assessed as inhibition of fresh weed plant weight at 750 g/ha using pre-emergence treatment protocol
Echinochloa crus-galli [46] = test: Herbicidal activity against Echinochloa crus-galli (barnyard grass) assessed as inhibition of fresh weed plant weight at 22.5 g/ha using pre-emergence treatment protocol; how it was run: as §1
Digitaria sanguinalis [47] = test: Herbicidal activity against Digitaria sanguinalis (hairy crabgrass) assessed as inhibition of fresh weed plant weight at 1500 g/ha using post-emergence treatment protocol; how it was run: as §1
Echinochloa crus-galli [48] = test: Herbicidal activity against Echinochloa crus-galli (barnyard grass) assessed as inhibition of fresh weed plant weight at 45 g/ha using pre-emergence treatment protocol

C=CCN1C(=O)COc2cc(F)c(-n3nnc4c(cnn4CC=C)c3=O)cc21
inhibition at 93.75 g/ha (Digitaria sanguinalis [1]): 0% | inhibition at 375 g/ha [2]: 100% | inhibition at 750 g/ha (Amaranthus retroflexus [3]): 100% | inhibition at 22.5 g/ha [4]: 12.7% | inhibition at 187.5 g/ha [5]: 55.6% | inhibition at 1500 g/ha (Amaranthus retroflexus [6]): 100% | inhibition at 187.5 g/ha (Digitaria sanguinalis [7]): 0% | inhibition at 45 g/ha (Digitaria sanguinalis [8]): 17.1% | inhibition at 45 g/ha (Amaranthus retroflexus [9]): 82.8% | inhibition at 93.75 g/ha (Amaranthus retroflexus [10]): 100% | inhibition at 93.75 g/ha (Echinochloa crus-galli [11]): 0.2% | inhibition at 375 g/ha (Digitaria sanguinalis [12]): 0% | inhibition at 187.5 g/ha (Digitaria sanguinalis [13]): 26.5% | inhibition at 375 g/ha (Amaranthus retroflexus [14]): 100% | inhibition at 93.75 g/ha [15]: 19.6% | inhibition at 1500 g/ha (Echinochloa crus-galli [16]): 89.3% | inhibition at 375 g/ha (Echinochloa crus-galli [17]): 47.4% | inhibition at 1500 g/ha (Digitaria sanguinalis [18]): 92.3% | inhibition at 750 g/ha [19]: 100% | inhibition at 375 g/ha (Digitaria sanguinalis [20]): 51% | inhibition at 750 g/ha (Amaranthus retroflexus [21]): 85.1% | inhibition at 1500 g/ha (Echinochloa crus-galli [22]): 96.5% | inhibition at 187.5 g/ha (Amaranthus retroflexus [23]): 30.6% | inhibition at 93.75 g/ha (Digitaria sanguinalis [24]): 20.4% | inhibition at 93.75 g/ha [25]: 60.4% | inhibition at 1500 g/ha [26]: 100% | inhibition at 750 g/ha (Echinochloa crus-galli [27]): 49.9% | inhibition at 1500 g/ha [28]: 100% | inhibition at 93.75 g/ha (Echinochloa crus-galli [29]): 10% | inhibition at 750 g/ha (Digitaria sanguinalis [30]): 4.2% | inhibition at 750 g/ha [31]: 100% | inhibition at 187.5 g/ha (Amaranthus retroflexus [32]): 100% | inhibition at 375 g/ha (Amaranthus retroflexus [33]): 53.7% | inhibition at 22.5 g/ha (Digitaria sanguinalis [34]): 4.9% | inhibition at 45 g/ha [35]: 40.7% | inhibition at 375 g/ha (Echinochloa crus-galli [36]): 23.2% | inhibition at 22.5 g/ha (Amaranthus retroflexus [37]): 3.4% | inhibition at 187.5 g/ha (Echinochloa crus-galli [38]): 34.4% | inhibition at 750 g/ha (Digitaria sanguinalis [39]): 67.4% | inhibition at 187.5 g/ha [40]: 93.3% | inhibition at 1500 g/ha (Amaranthus retroflexus [41]): 100% | inhibition at 93.75 g/ha (Amaranthus retroflexus [42]): 19% | inhibition at 187.5 g/ha (Echinochloa crus-galli [43]): 14.2% | inhibition at 375 g/ha [44]: 95.3% | inhibition at 750 g/ha (Echinochloa crus-galli [45]): 89.2% | inhibition at 22.5 g/ha (Echinochloa crus-galli [46]): 5.4% | inhibition at 1500 g/ha (Digitaria sanguinalis [47]): 31.2% | inhibition at 45 g/ha (Echinochloa crus-galli [48]): 7.4%

— ChEMBL document CHEMBL3044834, “Novel protoporphyrinogen oxidase inhibitors: 3H-pyrazolo[3,4-d][1,2,3]triazin-4-one derivatives” (J Agric Food Chem, 2008)
